Converted amounts (≈) assume the structure as drawn. The source made the active and inactive calls. The calls are words filed in the database; no cut-off is given here.
Columns and labels:
Staphylococcus aureus [1] = test: Antimicrobial activity against 2-phenoxyphenol/methicillin-resistant Staphylococcus aureus after 18 to 20 hrs by liquid microdilution method; format: functional
Staphylococcus aureus [2] = test: Antimicrobial activity against methicillin-resistant Staphylococcus aureus OM481 clinical isolate after 18 to 20 hrs by liquid microdilution method; format: functional
Staphylococcus aureus [3] = test: Increase in cytoplasmic membrane permeability in Staphylococcus aureus N315 cells assessed as efflux of EtBr by fluorescence assay; format: functional, organism-based
Summary of the method: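 EtBr-loaded S. aureus N315 cells; EtBr release followed as fall in fluorescence (excitation 530 nm, emission 600 nm) after adding test compound.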

Staphylococcus aureus [4] = test: Increase in cytoplasmic membrane permeability in Staphylococcus aureus N315 cells assessed as influx of EtBr by fluorescence assay; format: functional, organism-based
Summary of the method: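 Energized S. aureus N315 cells; EtBr uptake followed as rise in fluorescence (excitation 530 nm, emission 600 nm) immediately after adding test compound.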

Staphylococcus aureus [5] = test: Antimicrobial activity against methicillin-resistant Staphylococcus aureus N315 after 18 to 20 hrs by liquid microdilution method; format: functional
Staphylococcus aureus [6] = test: Effect on membrane permeability assessed as increase in intracellular sodium levels in Staphylococcus aureus N315 cells by ICP-OES analysis; format: functional, organism-based
Staphylococcus aureus [7] = test: Effect on membrane permeability assessed as decrease in intracellular potassium levels in Staphylococcus aureus N315 cells by ICP-OES analysis; format: functional, organism-based
Staphylococcus aureus [8] = test: Bactericidal activity against Staphylococcus aureus N315 cells assessed as reduction of bacterial burden at MIC up to 24 hrs; format: functional
Summary of the method: (§1)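 S. aureus N315 (MRSA strain) survival assay: compound added at 1× or 4× its MIC, with MIC determined by liquid microdilution. Read-out is the number of viable cells remaining over time after addition.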

Staphylococcus aureus [9] = test: Bactericidal activity against Staphylococcus aureus N315 cells assessed as reduction of bacterial burden at 4 times MIC up to 24 hrs; format: functional, organism-based; summary of the method: as §1

Structure (SMILES) | MIC (Staphylococcus aureus [1]) [µg/mL] | MIC (Staphylococcus aureus [2]) [µg/mL] | Activity (Staphylococcus aureus [3]) | Activity (Staphylococcus aureus [4]) | MIC (Staphylococcus aureus [5]) [µg/mL] | Activity (Staphylococcus aureus [6]) | Activity (Staphylococcus aureus [7]) | Activity (Staphylococcus aureus [8]) [log10CFU/ml] | Activity (Staphylococcus aureus [9])
Cc1cc(O)ccc1-c1ccc(CCc2ccccc2)cc1O | 16 (≈ 52.6 µM) | 16 (≈ 52.6 µM) | Active | Active | 16 (≈ 52.6 µM) | – | – | – | –
Oc1ccc(-c2ccccc2O)cc1 | > 128 | > 128 | – | – | > 128 | – | – | – | –
Oc1ccc(-c2ccc(CCc3ccccc3)cc2O)c(CCc2ccccc2)c1 | 8 (≈ 20.3 µM) | 8 (≈ 20.3 µM) | Active | Active | 8 (≈ 20.3 µM) | Active | Active | 3 | Active
Oc1ccc2c(c1)CCc1ccc(cc1)Oc1cc(ccc1O)CCc1ccc-2c(O)c1 [RICCARDI C] | 2 (≈ 4.71 µM) | 2 (≈ 4.71 µM) | – | – | 2 (≈ 4.71 µM) | – | – | – | –
Oc1ccc2c(c1)CCc1cccc(c1)-c1cccc(c1)CCc1ccc-2c(O)c1 | 0.5 (≈ 1.27 µM) | 0.5 (≈ 1.27 µM) | – | – | 0.5 (≈ 1.27 µM) | – | – | – | –
Oc1ccc(CCc2cccc(O)c2)cc1 [LUNULARIN] | > 128 | > 128 | – | – | > 128 | – | – | – | –
Oc1ccccc1Oc1ccccc1 | > 128 | 8 (≈ 43 µM) | – | – | 8 (≈ 43 µM) | – | – | – | –

— ChEMBL document CHEMBL3797152, “Minimum structural requirements for cell membrane leakage-mediated anti-MRSA activity of macrocyclic bis(bibenzyl)s” (2016)
